Source: PubChem
Shown are actives, neighbours in structure and some others; about 1.6% of the full set was active somewhere.
HCV core dimer = inhibitors of HCV core protein dimerization, primary screen, biochemical, TR-FRET, high-throughput | TR-FRET GST/Flag-core106 dimerization, 1536-well | inhibition, % at 5 µM | hit rate 0.33% among 300,000;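 active = inhibition above the mean of all tested compounds plus 3 SD, set per screening campaign, cut at about 45% in these data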
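System: GST/Flag-tagged HCV core106 proteins. Incubation: compound-protein-antibody incubation 4 h at 22.5 °C. Technique: HTRF with 340 nm excitation, 617/671 nm emission. Medium: KF-containing HEPES buffer, pH 7.45, DTT, CHAPS, BSA. Read-out: inhibition (%) from 671 over 617 nm ratio. Also added: Eu(K)-anti-GST 90 ng/mL plus XL665-anti-Flag 1 µg/mL.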
VIM-2 inh = VIM-2 metallo-beta-lactamase inhibitors, primary screen, biochemical, epi-absorbance readout, Pseudomonas aeruginosa enzyme; purified VIM-2, nitrocefin hydrolysis, epi-absorbance fluorescence; hit rate 0.89% among 290,000; AID 1527, 2009; inhibition, % at 5.6 µM;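 active = inhibition above the mean of all tested compounds plus 3 SD, cutoff set per screening run, cut at about 7.5% in these data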;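 also: red hydrolysis product quenches plate fluorescence so inhibitors raise well fluorescence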
IMP-1 inh-1 = IMP-1 metallo-beta-lactamase inhibitors, primary screen, biochemical, epi-absorbance readout, Pseudomonas aeruginosa enzyme; metallo-beta-lactamase IMP-1 (Pseudomonas aeruginosa); purified IMP-1, nitrocefin hydrolysis, epi-absorbance fluorescence; inhibition, % at 5.6 µM; hit rate 0.45% among 290,000;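 active = inhibition above the mean plus 3 SD of all compounds in the same screening run, cut at about 4.5% in these data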
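system = purified recombinant IMP-1 beta-lactamase | amount = 0.2 nM IMP-1, as dispensed | medium = HEPES buffer pH 7.1 with ZnSO4 and Brij 35 | times = 25 °C, 15 min preincubation, 25 min reaction | detection = plate fluorescence quenching by hydrolysis product, ex 480/em 530 nm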
FID counter = compounds displacing fluorescent DNA intercalator, primary screen, artefact control for HCV NS3 helicase inhibitor project, biochemical, FID fluorescence; DNA fluorescent intercalator displacement; hit rate 0.17% among 290,000; inhibition, % at 7.9 µM; in the data active = inhibition above about 37%;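 also: higher means more ethidium bromide displaced from hairpin DNA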
IMP-1 inh-2 = IMP-1 metallo-beta-lactamase inhibitors, confirmation, selectivity assay for selective VIM-2 inhibitor project, biochemical, epi-absorbance readout, triplicate. inhibition, % at 5.6 µM. purified IMP-1, nitrocefin hydrolysis, epi-absorbance fluorescence. AID 1856, 2009. shares compounds with VIM-2 inh. 1,300 tested, under 10 active; call rule not given here
VIM-2 FRET inh = VIM-2 inhibitors in FRET format, confirmation, artefact control for selective VIM-2 inhibitor project, biochemical, epi-absorbance artifact exclusion; shares compounds with VIM-2 inh; purified VIM-2, CCF2 FRET substrate hydrolysis; inhibition, % at 5.6 µM; hit rate 23% among 1,300; AID 1857, 2009;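 active = inhibition above the mean of all tested compounds plus 3 SD, cut at about 19% in these data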
TEM-1 counter = TEM-1 serine beta-lactamase inhibitors, counter-screen for VIM-2 inhibitor project, biochemical, epi-absorbance, HTS; shares compounds with VIM-2 inh; Purified TEM-1, nitrocefin hydrolysis, epi-absorbance fluorescence; inhibition, % at 5.6 µM; hit rate 3% among 1,300;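 active = inhibition above that campaign's mean inhibition plus 3 SD, cut at about 0.46% in these data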
Target sequence (P62593 whole entry, looked up): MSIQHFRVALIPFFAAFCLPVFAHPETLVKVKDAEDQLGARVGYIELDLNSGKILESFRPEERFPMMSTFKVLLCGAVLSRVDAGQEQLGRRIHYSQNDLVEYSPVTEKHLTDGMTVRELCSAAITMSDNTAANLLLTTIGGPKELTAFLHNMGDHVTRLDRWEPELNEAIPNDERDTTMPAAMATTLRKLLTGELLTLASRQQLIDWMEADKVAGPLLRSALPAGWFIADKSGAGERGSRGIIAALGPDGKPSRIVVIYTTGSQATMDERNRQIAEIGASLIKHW
VIM-2 inh conf = VIM-2 metallo-beta-lactamase inhibitors, confirmation, biochemical, epi-absorbance, hits shared with IMP-1 screen; AID 2187, 2009; hit rate 96% among 1,300; inhibition, % at 5.6 µM; purified VIM-2, nitrocefin hydrolysis; shares compounds with VIM-2 inh;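 active = inhibition of the VIM-2 beta-lactamase enzyme above about 11% from the earlier first-round screen, limit read from the data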
Numbers stand for hits; – = inactive; · = no result shown.

SMILES	HCV core dimer	VIM-2 inh	IMP-1 inh-1	FID counter	IMP-1 inh-2	VIM-2 FRET inh	TEM-1 counter	VIM-2 inh conf
CCCCn1c(N)c(N(CC)C(=O)c2c(CC)noc2C)c(=O)[nH]c1=O	–	·	·	·	·	·	·	·
Cc1cc(NCCN2CCOCC2)n2nc(C)c(-c3ccc(Cl)cc3)c2n1	–	–	–	–	·	·	·	·
Cc1ccc(S(=O)(=O)Nc2ccc(NC(=O)c3cccnc3)cc2)cc1	–	–	–	–	·	·	·	·
S=c1[nH]nc(-c2ccco2)n1Cc1ccccc1	–	26	–	–	–	59	–	40
CSc1nc(NCCCN(C)C)c2c3c(sc2n1)CN(C)CC3	·	24.6	–	41.9	–	–	–	36.9
COC(=O)[C@H](CC(C)C)NC(=O)Nc1ccc(F)cc1	–	–	–	–	·	·	·	·
O=C(/C=C/c1ccc(Cl)c(C(F)(F)F)c1)N1CCN(c2ccccn2)CC1	–	–	–	–	·	·	·	·
CCC1(C)Cc2nc3[nH]c(=S)n(-c4ccc(C)cc4)c(=O)c3cc2CO1 (configuration not stated)	–	–	–	–	·	·	·	·
Cc1nc(-c2ccccc2)sc1C(=O)CSc1ccccc1	–	–	–	–	·	·	·	·
O=C(CSc1nnc(NC(=O)c2ccccc2[N+](=O)[O-])s1)NC1CCCC1	–	14.6	–	–	–	31.6	–	19.4
O=C(NC1CCCCC1)c1ccc2c(c1)OCO2	–	–	–	–	·	·	·	·
Cc1nn2c(N3CCN(CCO)CC3)c3c(nc2c1-c1ccccc1)CCCC3	–	37	–	–	–	–	–	59
Cc1ccc(C)c(N=C2NC(=O)CS2)c1	–	–	–	–	·	·	·	·
CCN1CCN(CCCNC(=O)c2ccc3c(c2)NC(=O)/C(=C\c2cccc(C)c2)S3)CC1	–	–	–	–	·	·	·	·
S=c1[nH]nc(Cn2c(-c3ccccn3)nc3ccccc32)n1-c1ccc2c(c1)OCCO2	–	23	–	–	–	49	–	31
O=C(Cn1cc2c(n1)CCCC2)Nc1ccccc1Br	–	–	–	–	·	·	·	·
O=C(COc1ccc2c3c(c(=O)oc2c1)CCC3)NCc1ccncc1	–	29	–	–	–	–	–	39
Cc1ccccc1NC(=O)/C(=C\c1cccs1)NC(=O)c1ccccc1	–	–	–	–	·	·	·	·
O=[N+]([O-])c1ccc(-c2ccc(/C=N/n3cnnc3)o2)c(Br)c1	–	44.6	–	–	–	–	–	57.2
N#Cc1ccc(COC(=O)c2cccnc2Cl)cc1	–	–	–	–	·	·	·	·
CCOC(=O)c1cnc(-n2nc(C)cc2C)nc1NC1CCCCC1	–	14	–	–	–	–	–	28
CCOC(=O)c1ccc(NC(=O)CCC(CC)C(=O)O)cc1 (configuration not stated)	–	–	–	–	·	·	·	·
COc1ccccc1NC(=O)C12CCC(C)(C(=O)C1)C2(C)C (configuration not stated)	–	–	–	–	·	·	·	·
CCN=C1S/C(=C/c2ccc(-c3ccc(Cl)cc3C(=O)O)o2)C(=O)N1CC	–	13.3	–	–	–	18.8	–	16.3
CN(C)CCCN1C(=O)c2cccc3c(Br)ccc(c23)C1=O	–	12	–	–	–	–	–	18
SMILES	HCV core dimer	VIM-2 inh	IMP-1 inh-1	FID counter	IMP-1 inh-2	VIM-2 FRET inh	TEM-1 counter	VIM-2 inh conf
CCc1ccc(C(=O)COC(=O)C(CCSC)NC(=O)c2ccccc2)cc1 (configuration not stated)	–	–	–	–	·	·	·	·
COc1cc2c(cc1NC(=O)/C=C/c1ccc([N+](=O)[O-])cc1)oc1ccccc12	–	–	–	–	·	·	·	·
Cc1nnc2c(NC3CCCC3)nc3ccccc3n12	–	12	–	–	–	–	–	23
CCn1c(-c2cc(-c3ccc(C)c(C)c3)nc3ccccc23)n[nH]c1=S	–	–	–	–	·	·	·	·
Cn1c(=O)c2ncn(CC(=O)Nc3cc(C(F)(F)F)ccc3N3CCOCC3)c2n(C)c1=O	–	–	–	–	·	·	·	·
CN1CCN(c2ccc(NC(=O)c3ccc(Br)o3)cc2)CC1	–	13.6	–	–	–	–	–	30.9
CN(C)CCN(C)Cc1c2ccccc2c(CN(C)CCN(C)C)c2ccccc12	–	–	–	–	·	·	·	·
CCCc1cc(=O)oc2c(C)c(OCC(=O)NCCCn3ccnc3)ccc12	–	16.1	–	–	–	–	–	27.1
O=C(O)c1c(C(=O)O)c(-c2ccc(Br)cc2)n2c1CSC2	–	43.2	–	–	–	68.0	–	50.2
Cc1nn(C)cc1CNC(=O)CCC(=O)O	–	–	–	–	·	·	·	·
C=CCn1c(-c2ccoc2C)n[nH]c1=S	–	–	–	–	·	·	·	·
CCOC(=O)c1cnc2c(Cl)cccc2c1NCCCN1CCOCC1	–	20	–	–	–	–	–	28
CCOC(=O)c1c(-c2ccccc2)oc2ccc(OCC(O)CNCCN(C)C)cc12 (configuration not stated)	–	25	–	51	–	20	–	38
COc1cc2c(C#N)c(N3CCCCC3)nc(N)c2c(N)n1	–	–	–	–	·	·	·	·
COc1ccc(N/C(=C(/C(Cl)=C(Cl)Cl)[N+](=O)[O-])n2nnc3ccccc32)cc1OC	–	–	–	–	·	·	·	·
CCOC(=O)/C=c1\s/c(=C\c2c(OCC)ccc3ccccc23)c(=O)n1CC(=O)NCC1CCCO1 (configuration not stated)	–	–	–	–	·	·	·	·
CC(C)(C)C1CCC(OC(=O)CN2CCCCC2)CC1 (configuration not stated)	–	–	–	–	·	·	·	·
COc1ccc(OC)c(Nc2cc(C)c3ccccc3n2)c1	–	–	–	–	·	·	·	·
O=Cc1ccc2cccnc2n1	–	–	–	–	·	·	·	·
c1ccc(-c2nc(NCCCn3ccnc3)c3ccccc3n2)cc1	–	22	–	66	–	–	–	36
COc1ccc(/C=C/c2nnc(NC(=O)CSc3ccc(Cl)cc3)s2)cc1	–	–	–	–	·	·	·	·
c1ccc(CNc2nc(-c3ccccn3)nc3ccccc23)cc1	–	19	–	–	–	–	–	26
Cc1nc2ccccc2c2oc(C(=O)NCCCN3CC(C)CC(C)C3)cc12 (configuration not stated)	–	15.2	–	–	–	–	–	24.1
O=C(O)C1Sc2[nH]c(=O)sc2C2c3cc(Cl)ccc3OC(=O)C12 (configuration not stated)	–	14	–	–	–	41	–	29
